Rows were chosen to be rich in hits. Some 7.2% of all compounds tested hit in one or more screens of this group.
PostGolgi yeast = growth inhibition of a yeast mutant, post-Golgi transport screen; post-Golgi transport phenotypic cell assay; inhibition, % at 10 µM; 98,000 compounds, 0.9% hits; AID 739;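 further: yeast cells grown in 1536-well plates; yeast grown about 18 h at 30C before absorbance read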
tolC growth inh = E. coli tolC mutant growth inhibition; 65,000 compounds, 2.2% hits; E. coli BW25113 tolC mutant growth, OD615; growth inhibition, % at 10 µM (by protocol);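 active means growth inhibition at or above a cutoff equal to the mean over every tested compound plus 3 SD, cut at about 60% in these data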;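 further: growth measured after 20 h incubation at 37 °C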
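Test system: tolC-deleted E. coli BW25113; medium: LB with kanamycin 50 µg/mL; compound: single-point testing at 10 µM; incubation: 20 h compound exposure of bacteria at 37 °C; signal: OD at 615 nm; evaluation: growth inhibition in percent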
E coli WT exp = growth inhibitors of E. coli BW25113 wild type | growth inhibition, % at 100 µM | 98,000 compounds, 0.15% hits | AID 710 | OD600 absorbance;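 active means growth inhibition above about 50% at one test dose, limit read from the data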;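 further: growth measured after 20 h incubation at 37 °C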
PostGolgi ctrl = yeast control strain growth, post-Golgi counter-screen. efflux-deficient yeast background strain, growth absorbance A615, 16 h. 98,000 compounds, 5% hits. inhibition, % at 10 µM. AID 738
PLAP activator = activators of human placental alkaline phosphatase. activation fold at 20 µM. purified PLAP enzyme, luminescent substrate read-out; active compounds read high. 96,000 compounds, 1.2% hits. P05187; in the data active means activation fold above about 2
Target sequence (P05187 whole entry, looked up): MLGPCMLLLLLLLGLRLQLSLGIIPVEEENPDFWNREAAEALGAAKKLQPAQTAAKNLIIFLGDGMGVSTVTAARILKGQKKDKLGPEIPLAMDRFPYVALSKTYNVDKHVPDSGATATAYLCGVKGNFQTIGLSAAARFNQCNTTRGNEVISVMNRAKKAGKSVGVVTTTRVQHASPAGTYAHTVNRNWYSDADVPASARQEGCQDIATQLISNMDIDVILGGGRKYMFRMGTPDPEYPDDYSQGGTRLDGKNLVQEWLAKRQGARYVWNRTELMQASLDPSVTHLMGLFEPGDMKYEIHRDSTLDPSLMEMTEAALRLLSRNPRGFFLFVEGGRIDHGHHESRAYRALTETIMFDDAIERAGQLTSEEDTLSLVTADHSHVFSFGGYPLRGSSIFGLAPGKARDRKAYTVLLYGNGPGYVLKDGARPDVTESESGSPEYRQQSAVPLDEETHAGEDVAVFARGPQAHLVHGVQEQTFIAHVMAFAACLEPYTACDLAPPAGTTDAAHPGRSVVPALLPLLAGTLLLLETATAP
* hit, by the source's call; nt = no result shown. Unless noted, no stated cut-off is given here; in the data, active means inhibition above about 30%; inactive means the rest.

SMILES	PostGolgi yeast	tolC growth inh	E coli WT exp	PostGolgi ctrl	PLAP activator
O=C(NCCc1csc(-c2ccc(C(F)(F)F)cc2)n1)c1cccs1	4	nt	0	82*	0.8
O=C(OCn1nnc2ccccc2c1=O)c1cn(-c2ccccc2)nc1-c1cccnc1	34*	15	2	4	0.8
O=S(=O)(c1ccc(Cl)cc1)N1CCCC1c1nc(-c2cccc(Cl)c2)no1 (centres undefined)	1	nt	-4	33*	0.9
O=C(NCc1cccc(Cl)c1)c1cnn2c1NC(c1ccco1)CC2C(F)(F)F (centres undefined)	-3	nt	-1	16	0.8
O=C(COc1ccc(Cl)cc1Cl)NCCCN1CCOCC1	65*	-10	0	18	1.2
CCOc1ccc(CCNS(=O)(=O)c2cnc[nH]2)cc1OCC	19	-36	2	-4	1.1
Cc1cc(NCCOCCO)n2ncc(-c3ccc(Cl)cc3)c2n1	-6	13	14	29	1.5
CCOC(=O)c1sc2ccc(S(=O)(=O)N3CCOCC3)cc2c1N	11	-7	-3	8	0.9
O=C(CC1Sc2ncnn2C1=O)Nc1ccc(Br)cc1 (centres undefined)	-3	0	14	9	1.2
CCCc1ccccc1OCCNC(C)=O	18	-17	1	3	0.9
Cc1[nH]nc2c1C1(CCC(c3ccccc3)CC1)C(C#N)=C(N)O2 (centres undefined)	-7	33	6	31*	0.9
COc1ccc(-c2nnc(CSc3nc4ccccc4c(=O)n3C)o2)cc1OC	32*	22	3	0	1.4
COc1cc2c(C(=O)N3CCN(c4ccccc4C)CC3)c(C)oc2cc1Br	-3	nt	-24	57*	1.4
COc1cccc(CN(C)CC(=O)NC(=O)NCc2ccco2)c1	-1	-3	1	8	1.4
O=C(Nc1cccc(O)c1)c1cccc(S(=O)(=O)N2CCCC2)c1	-3	-16	0	18	0.9
COc1cc(NC(=O)CCCC(=O)OCC(F)(F)C(F)F)nc(OC)n1	-1	-2	1	10	1.2
Cc1cc(S(=O)(=O)N2CCN(c3ccccc3C)CC2)ccc1F	-9	64*	-14	30*	0.7
O=S(=O)(/C=C/c1ccccc1)c1ccccc1	1	nt	2	5	1.1
O=C(O)C1CCN(Cc2cnn(-c3ccccc3)c2-n2cccc2)CC1	-3	2	-3	8	nt
Cc1ccc2cc(CN(Cc3ccc4c(c3)OCO4)Cc3nnnn3Cc3ccco3)c(=O)[nH]c2c1	11	22	-13	30*	1.6
COc1ccc(-c2nnc(SCc3cc(C)cc(C)c3)o2)cc1	-1	69*	3	12	1.1
COc1cccc(-c2cc(C(=O)NCCCn3ccnc3)no2)c1	6	nt	12	7	0.9
CCn1c(C(=O)N2CCC(Cc3ccccc3)CC2)cc2sccc21	-1	80*	1	18	1.3
COc1ccc2[nH]c(=O)c(CN(CCO)C(=O)c3ccccc3F)cc2c1	-14	-16	0	0	1.1
c1coc(-c2nnc3sc(-c4cccs4)nn23)c1	7	16	5	27	1
SMILES	PostGolgi yeast	tolC growth inh	E coli WT exp	PostGolgi ctrl	PLAP activator
O=C(NCCCN1CCCC1=O)c1ccc(OCc2ccccc2)cc1	-6	nt	2	10	2.1*
CCOC(=O)C1=C(C)N=C2SC(C)C(=O)N2C1c1ccc(OC(C)=O)c(OC)c1 (centres undefined)	0	6	-8	47*	nt
C=CCNC(=S)N1CCN(c2ncc3c(=O)c(C(=O)O)cn(CC)c3n2)CC1	7	nt	100*	6	1
Cc1ccc(NC(=O)c2nnn(-c3cc(C)cc(C)c3)c2N)cc1	-10	67*	-10	5	1
CCc1c(C)nc(Nc2nc(C)c3cc(OC)ccc3n2)[nH]c1=O	-7	33	-6	29	1.3
Clc1ccc(Cc2nnc(-c3ccccc3Br)o2)cc1	nt	60	nt	nt	nt
CC1(C)C(=O)OC(c2cc(Br)ccc2O)C(C)(C)C1=O (centres undefined)	nt	63*	nt	nt	nt
COc1cc(NC(=O)c2cccs2)c(C(=O)OCC(=O)NC(C)c2ccccc2)cc1OC (centres undefined)	6	nt	-9	30*	1.9
CCOC(=O)N1CCC(Nc2c(OCC)c(=O)c2=O)CC1	1	-12	-2	5	1.1
O=C(O)c1sc2cc(C(F)(F)F)cnc2c1-c1ccccc1	-7	nt	-8	-12	1
Oc1ccccc1-c1nc(N2CCN(Cc3ccccc3)CC2)c2ccccc2n1	-5	14	-13	42*	1.2
CCC(CC)C(=O)Nc1cccc(C(=O)Nc2ccc(S(=O)(=O)Nc3ccc(C)cc3)cc2)c1	4	nt	-12	5	1.1
COc1ccc(C(C(O)C(=O)c2c[nH]c3ccccc23)N2CCN(c3ccc(OC)cc3)CC2)cc1 (centres undefined)	-6	76*	-1	-7	1.4
CNS(=O)(=O)c1cccc(C(=O)Nc2cccnc2)c1	-3	nt	5	34*	0.8
CCC(C)NC(=O)CN(c1ccc2c(c1)OCO2)S(=O)(=O)c1c(C)n[nH]c1C (centres undefined)	4	1	-10	-5	2.2*
CC(=O)N(/N=C1\Sc2ccccc2C1=O)c1ccc(C)cc1C	-7	nt	-4	48*	1
COc1ccc(/C(O)=C2/C(=O)C(=O)N(CC3CCCO3)C2c2cccc(O)c2)cc1 (centres undefined)	-5	nt	1	5	0.9
Cc1ccc(S(=O)(=O)N(C)CC(=O)N2CCCc3ccccc32)cc1	-1	12	8	8	1.1
Cc1ccc(/C=N/NC(=O)c2csc3c2CCCC3)cc1	-8	nt	-14	32*	0.9
Cc1ccc(-n2nnnc2SCc2nnc(-c3ccccc3Br)o2)cc1	-5	51	-16	56*	1.4
O=C(Nc1ccon1)c1csc2c1CCCC2	17	-2	1	32*	0.8
CCC(c1nnnn1C1CCCCC1)N(Cc1ccco1)Cc1cc2ccc(OC)cc2[nH]c1=O (centres undefined)	5	68*	-8	23	1
O=c1cc(-c2ccccc2)c2ccc(O)c(CN3CCCCC3)c2o1	14	23	0	4	1
CCn1c(SCC(=O)N2CCCCC2)nnc1-c1ccc(S(=O)(=O)N2CCN(C)CC2)cc1	7	-5	1	4	1.6
COc1ccc(-c2cc(C3CC3)nc3sc(C#N)c(N)c23)cc1	6	nt	-5	63*	1.5
O=C(c1cc2c(s1)-c1ccccc1OC2)N1CCN(c2ccccc2)CC1	-10	nt	-9	55*	1.3
COc1cccc(C(=O)Nc2ccc(N(C)C)cc2)c1OC	0	-2	-8	7	0.7
CNC(=O)c1sccc1-n1cccc1	-1	nt	4	2	1
COc1ccccc1-c1cc(C(=O)N2CCc3ccccc3C2)c2ccccc2n1	1	nt	-8	52*	1.2

Screens as filed in PubChem BioAssay.
